Where only a bound is given, the exact number is not on record here.

Series [1] can be described thus: Isoaspartyl content of peptides. Format: physicochemical. Particulars: tested at 250 pmol. In short, it runs like this:
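Isoaspartate quantified by radiolabelled methyl incorporation using protein isoaspartyl methyltransferase and S-adenosyl-L-[methyl-3H]methionine, following the ISOQUANT kit protocol. Each peptide preparation was tested at 250 pmol. The manufacturer's standard gave an estimated 1,754 cpm per pmol. Batches had been stored frozen or at 4°C.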

The next series concerns type B T cells. As to the kind of experiment: Type B T cell hybridomas, recognition. It is filed as cell-based. Conditions: none of the type B triggered up to the value. The gist of the method: (§1)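 IL-2 release assay: I-Ak-expressing M12.C3.F6 B lymphoma cells (5 × 104) were incubated with T cell hybridomas (5 × 104) and decreasing doses of antigen (native HEL or HEL 48–61 peptide) in MEM with 10% FCS for 18 h. Supernatants went to IL-2-dependent CTLL-2 cells cultured 40 h, with [3H]thymidine for the last 24 h.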

Another series relates to type A T cells. As to the kind of experiment: Type A T cell hybridomas, recognition. Format: cell-based. Particulars: all type A T cells in Table 1. The gist of the method: as §1
The next series relates to T cell proliferation. Particulars: in words; cited from earlier work.
The mark [2] stands for this setting: batch RD (7/00), tryptic peptide from HEL.
Setting [3] is: batch Abbt (6/98), commercial source.

In series [1] (setting [2]), 46–61: tryptic peptide from HEL showed a percentage of isoaspartyl of 0.9% and a pmol of isoaspartyl of 2.1 pmol.

Turning to “48–63: HEL peptide 48–63, batches 1387 and Abbt (commercial source) (DGSTDYGILQINSRWW; UniProt P00698 66-81, looked up, fragment)”, in series [1] (batch 1387 (8/99)), the percentage of isoaspartyl is reported as 0.1% and the pmol of isoaspartyl came to 0.3 pmol. Besides, in series [1] (setting [3]), the percentage of isoaspartyl is listed as 0 (0%) and the pmol of isoaspartyl is listed as 0 (0%) pmol.

Consider “HEL: HEL was purchased from Sigma-Aldrich”, for which the “HEL concentration up to which none of the type B T cells were triggered” value with type B T cells is over 10 µM. Moreover, in the series with type A T cells, the “HEL concentration triggering all type A T cells” value is about 0.1 µM.

As to “murine cytochrome c peptide, residues 90–104: murine cytochrome c peptide, residues 90–104 (ERADLIAYLKKATNE; UniProt P62897 91-105, looked up, fragment)”, in the series with T cell proliferation, the “T cell proliferation after immunization of mice” value is “did not trigger T cell proliferation”.

The record behind these values is PMC2193507 (The Journal of Experimental Medicine, 2001).
